Assay outcomes deposited in PubChem BioAssay by several laboratories.
Rin1 Abl inh: inhibitors of human Rin1-Abl protein interaction; inhibition, % at 7.35 µM; TR-FRET Rin1/Abl binding, biochemical; 360,000 compounds, 0.4% hits; P00519+Q13671; in the data active means inhibition above about 5%, passing the limit was not always enough
ALR inh: human ALR oxidase inhibition via reduced H2O2; inhibition, % (test concentration not listed); purified ALR, DTT oxidation, H2O2 HRP-luminol luminescence; AID 485317; P55789; 290,000 compounds, 3.8% hits;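 active means mean replicate inhibition above about 79%, with every replicate also reaching it, limit read from the data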
Target sequence (P55789 whole entry, looked up): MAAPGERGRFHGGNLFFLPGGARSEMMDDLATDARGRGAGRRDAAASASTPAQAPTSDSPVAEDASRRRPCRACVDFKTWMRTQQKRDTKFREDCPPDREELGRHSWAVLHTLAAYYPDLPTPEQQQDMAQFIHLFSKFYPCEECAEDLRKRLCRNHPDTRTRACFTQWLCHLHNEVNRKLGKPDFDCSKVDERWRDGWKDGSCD
PREPL inhibitor: inhibits the human prolyl oligopeptidase-like enzyme | Q4J6C6 | recombinant PREPL, fluorescence polarization activity-based probe | inhibition, % at 5.96 µM | 320,000 compounds, 0.68% hits | AID 2751; in the data active means inhibition above about 43%;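 further: 0% = enzyme with DMSO and 100% = wells lacking enzyme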
UBC9 SUMO inh: SUMOylation inhibition | AID 2006 | inhibition, % at 35 µM | HTRF SUMOylation assay, SAE1/SAE2 + UBC9, in vitro | 290,000 compounds, 0.36% hits | P63279; in the data active means inhibition above about 50%, passing the limit was not always enough
Target sequence (P63279 whole entry, looked up): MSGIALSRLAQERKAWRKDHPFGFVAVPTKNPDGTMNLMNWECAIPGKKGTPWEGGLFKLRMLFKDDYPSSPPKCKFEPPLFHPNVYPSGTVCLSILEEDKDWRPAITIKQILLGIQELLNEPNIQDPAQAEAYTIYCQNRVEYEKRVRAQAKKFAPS
RBBP9 inh: blocks human serine hydrolase RBBP9. inhibition, % at 7.94 µM. 220,000 compounds, 0.2% hits. recombinant RBBP9, FP-Rh probe fluorescence polarization. O75884;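 active means inhibition above the campaign mean of all tested compounds plus 3 SD, cut at about 14% in these data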;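 further: plate controls were DMSO wells with RBBP9 for no effect and wells lacking RBBP9 protein for full effect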
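System: RBBP9 protein | Quantity: 2.5 µM RBBP9 dispensing solution, before mixing | Reagent: FP-Rh probe, 375 nM dispensing solution | Timing: Enzyme-compound preincubation 30 min, then probe labeling 45 min, 25 °C | Measured by: Fluorescence polarization | Read-out: % inhibition | Replication: One well per compound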
UBC13 inh: inhibitors of human UBC13 polyubiquitin chain formation; P61088; AID 485273; TR-FRET; inhibition, % at 20 µM; 330,000 compounds, 0.47% hits; in the data active means inhibition above about 45%, passing the limit was not always enough
Target sequence (P61088 whole entry, looked up): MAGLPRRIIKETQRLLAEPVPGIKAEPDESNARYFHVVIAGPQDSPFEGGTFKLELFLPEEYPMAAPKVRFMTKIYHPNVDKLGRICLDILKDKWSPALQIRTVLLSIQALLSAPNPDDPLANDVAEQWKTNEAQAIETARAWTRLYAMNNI
Rin1 Abl conf: Rin1-Abl interaction inhibition confirmation; inhibition, % at 7.35 µM; TR-FRET Rin1-Abl binding, purified proteins; shares compounds with Rin1 Abl inh; 1,300 compounds, 49% hits
GFP quencher: counter-screen for Rin1-Abl inhibitors: GFP fluorescence quenchers | shares compounds with Rin1 Abl inh | inhibitors/quenchers counterscreen | inhibition, % at 6.75 µM | 1,300 compounds, 8.5% hits;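 further: ABL1-eGFP fusion protein alone without its partner RIN1-SBP; 0% = protein with vehicle and 100% = wells lacking protein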
GFP quench dose: quenches GFP in dose response, Rin1-Abl counter-screen; shares compounds with Rin1 Abl inh; GFP fluorescence interference/quenching counterscreen; IC50, µM; 230 tested, under 10 active; AID 602182; call rule not given here;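 further: ABL1-eGFP fusion protein alone without its RIN1 binding partner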
The depositor's hits bear a star; x = not tested or not shown. Shown are actives, neighbours in structure and some others; about 4.3% of the full set was active somewhere. Unless noted, no stated cut-off is given here; in the data, active means inhibition above about 6.5%; inactive means the rest.

SMILES	Rin1 Abl inh	ALR inh	PREPL inhibitor	UBC9 SUMO inh	RBBP9 inh	UBC13 inh	Rin1 Abl conf	GFP quencher	others
O=C(CN1C(=O)c2cccc([N+](=O)[O-])c2C1=O)N1CCN(S(=O)(=O)c2ccccc2)CC1	2	-19	1	x	x	-4	x	x
CCc1cccc2c(C(=O)C(NCCOC)c3ccccc3)c[nH]c12 (centres undefined)	3	-1	-5	5	x	23	x	x
O=Cc1ccc(O)cc1O	0	-18	-5	12	x	-3	x	x
CC(=O)Oc1ccc(/C=C2/C(=O)N(c3ccccc3)N=C2C)cc1	11*	-156	12	32	x	-58	-2	0
C#CCOCCOCCOCCNc1nc(N2CCOCC2)nc(N2CCN(C(=O)[C@H](Cc3ccc(O)cc3)n3cc([C@@H](N)CC(C)C)nn3)CC2)n1	14*	0	-4	16	0	22	15*	0
COc1ccc(-n2c(NC(=O)c3ccco3)c(C#N)c3nc4ccccc4nc32)cc1	19*	29	5	86	-6	-25	6	3
NC(=S)NN=Cc1cc(-c2cccc(N)c2)ccn1	11*	x	x	x	x	x	14*	5
O=C(COc1ncnc2c1cnn2-c1ccccc1)Nc1ccc(S(=O)(=O)N2CCCCC2)cc1	8.8*	x	14	-16	-15	-5	6	0
COc1ccccc1N1CCN(Cc2ccc(OC)c(OC)c2OC)CC1	0	16	4	15	3	6	x	x
COC(=O)c1ccc(OCC(O)CN2CCN(C(=O)c3ccco3)CC2)c(OC)c1 (centres undefined)	6	-2	3	4	x	10	x	x
C/C(=N/NC(=O)c1cc(O)c(O)c(O)c1)c1ccc([N+](=O)[O-])cc1	41*	x	x	-15	9	x	46*	21*
CCOC(=O)CCCCC(=O)c1[nH]c(=O)[nH]c1Cn1ccnc1	28*	18	-4	7	-3	5	30*	0	GFP quench dose=>68
Cc1cccc(CSc2nnc3c(n2)[nH]c2ccccc23)c1	-2	x	5	16	-3	0	x	x
CCn1c(SCC(=O)NC2=NCCS2)nnc1C(C)NC(=O)c1ccc(Cl)cc1 (centres undefined)	-1	x	-3	1	x	1	x	x
COc1ccc(S(=O)(=O)NCC(=O)N(CC(=O)NCc2ccco2)Cc2ccc(F)cc2)cc1	-2	-2	-6	6	x	-4	x	x
CN(C)c1ccc(O)c2c1CC1CC3[C@@H](N(C)C)C(=O)C(C(N)=O)C(=O)[C@]3(O)C(=O)C1C2=O (some centres undefined)	13*	x	20	x	x	10	7.8*	3
O=C(Cc1cccc2ccccc12)Nc1ccc(Br)cc1C(=O)O	0	x	-14	0	x	-10	x	x
Cc1ccccc1NC(=O)Nc1nc(C2CCC(=O)N2)cs1 (centres undefined)	2	x	x	x	x	x	x	x
COC(=O)CCSCc1cn2cc(Cl)ccc2n1	39*	13	4	2	4	-12	44*	1	GFP quench dose=>68
O=C(Nc1ccc(F)c(Cl)c1)C1Cc2c(-c3ccco3)ccnc2O1 (centres undefined)	2	x	x	x	x	x	x	x
COCCn1c(SCC(=O)Nc2ccc3c(c2)OCCO3)nc2ccccc2c1=O	7.0*	x	x	x	x	x	-1	-1
CC(C)(C)c1cc2nc(NCCOc3ccccc3)ccn2n1	6	x	x	x	x	x	x	x
CC(=O)Cc1nsc(NC(=O)c2ccc(COc3ccccc3Cl)o2)n1	4	x	-15	-7	x	-12	x	x
COc1cc(C(=O)Nc2ccc(O)cc2C(=O)O)ccc1OC(C)=O	71*	87*	8	-16	-14	-2	72*	0	GFP quench dose=>68
O=C(NN=Cc1ccc(O)c(O)c1)c1ccccc1	7	x	x	x	x	x	x	x
SMILES	Rin1 Abl inh	ALR inh	PREPL inhibitor	UBC9 SUMO inh	RBBP9 inh	UBC13 inh	Rin1 Abl conf	GFP quencher	others
CC1(C(=O)Nc2ccc3c(c2)OCO3)Cc2c(-c3cccc(C(N)=O)c3)ccnc2O1 (centres undefined)	8.8*	x	x	x	x	x	7.8*	-2
CCCCn1nnnc1C(C1CC1)N1CCN(C/C=C/c2ccccc2)CC1 (centres undefined)	-3	x	x	x	x	x	x	x
O=C(O)[C@H]1CCCN1C(=O)c1ccccc1N1C(=O)[C@@H]2Cc3c([nH]c4ccccc34)C(c3cccc(Cl)c3)N2C1=O (some centres undefined)	-1	x	-2	10	x	-18	x	x
CC(=O)c1cccc(NC(=O)CNC(=O)c2cc3ccccc3o2)c1	17*	-20	6	0	x	0	-10	0
CC(C(=O)O)N1C(=O)/C(=C/C=C/c2ccco2)SC1=S (centres undefined)	13*	97*	12	84*	-9	35	9.7*	20*
Cc1ccc(OCC(=O)N2CCc3ccccc3C2)c([N+](=O)[O-])n1	-1	-3	-2	22	5	-5	x	x
Oc1cccc(N2Cc3ccccc3C2)c1	4	-26	10	-5	x	2	x	x
CC(=O)c1ccc(OC(C)C)c(CN2CCCCC2)c1	8.6*	-14	6	11	-2	5	-1	0
CC(=O)N1C[C@H]2CON(C)[C@H]2C[C@H]1c1cccc(-c2cc(Cl)cc(Cl)c2)c1	-1	x	x	x	x	x	x	x
COc1ccc(NS(=O)(=O)c2cc(N)ccc2N2CCOCC2)cc1	8.3*	11	1	-5	x	-2	0	-1
O=c1c2cc(O)c(O)cc2oc2cc(O)c(C3OC(CO)C(O)C(O)C3O)c(O)c12 (centres undefined)	29*	99*	-1	x	x	7	30*	8.4*
CC(C)c1ccc(NC(=O)CSc2nnc(CN3CCOCC3)n2C)cc1	18*	98*	-1	10	x	6	26*	1	GFP quench dose=>67
O=C(N/N=C/c1cccnc1)c1cccc(S(=O)(=O)N2CCCC2)c1	0	-1	2	9	-1	-1	x	x
CCN(CC)c1cc(-c2ccccc2)ncn1	7.6*	x	-5	-6	-6	6	1	-1
CC(C)Cn1c(-c2ccc(F)cc2)n[nH]c1=S	-4	57	3	-7	-12	9	x	x
CCOc1cc(N2CCOCC2)c(OCC)cc1NC(C)C(=O)N1CCN(CC)CC1 (centres undefined)	38*	x	x	27	-4	x	1	0
CC(/C=N/n1c(-c2ccco2)n[nH]c1=S)=C\c1ccccc1	7.4*	55	15	13	-7	-7	-1	0
O=C(NNC(=O)c1ccc(Br)o1)c1ccc(NC(=O)c2ccccc2)cc1	3	50	16	12	-10	-6	x	x
